In ChEMBL document CHEMBL1629563, “Pharmacokinetic and safety evaluation of BILR 355, a second-generation nonnucleoside reverse transcriptase inhibitor, in healthy volunteers” (Antimicrob Agents Chemother, 2008):

Key:
Homo sapiens [1] = assay: Ratio of Cmax in human at 25 mg, po in presence of 100 mg of ritonavir to Cmax in human at 25 mg, po; format: ADME, organism-based; conditions: in vivo
Homo sapiens [2] = assay: Toxicity in healthy human assessed as occurrence of maculopapular rash at 100 mg, po administered as single dose; format: organism-based; conditions: in vivo
Homo sapiens [3] = assay: Toxicity in healthy human assessed as occurrence of headache at 5 mg, po administered as single dose relative to control; format: organism-based; conditions: in vivo
[4] = Apparent volume of distribution at steady state in healthy human at 25 mg, po administered as single dose; format: ADME, organism-based; conditions: in vivo, read-out: Vss/F
Method in brief: (§1)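 Healthy male volunteers, six active plus two placebo per dose group, single oral dose in PEG solution with 200 ml water after overnight fast; breakfast 60 to 90 min post-dose. EDTA plasma sampled predose to 144 h. Assayed by validated LC-MS/MS after protein precipitation. Noncompartmental analysis, AUC by linear up/log down trapezoidal rule; Vss = CL/F·(MRTp.o. − 1/Ka).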

[5] = Mean residence time in healthy human at 62.5 mg, po administered as single dose coadministered with 100 mg of ritonavir; format: ADME, organism-based; conditions: in vivo
Homo sapiens [6] = assay: Toxicity in healthy human assessed as occurrence of maculopapular rash at 5 mg, po administered as single dose coadministered with 100 mg of ritonavir; format: organism-based; conditions: in vivo
[7] = AUC (0 to last) in healthy human at 5 mg, po administered as single dose; format: ADME, organism-based; parameters: dose 5 mg, time 0 - last, route oral; conditions: plasma; method in brief: as §1
[8] = AUC (0 to last) in healthy human at 12.5 mg, po administered as single dose coadministered with 100 mg of ritonavir; format: ADME, organism-based; parameters: dose 12.5 mg, time 0 - last, route oral; conditions: plasma
Method in brief: (§2)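 Healthy male volunteers, fasted. Ritonavir 100 mg given 10 h before and again together with single oral BILR 355 in PEG solution. EDTA plasma sampled predose to 144 h. LC-MS/MS assay after protein precipitation. Noncompartmental analysis, AUC by linear up/log down trapezoidal rule; Vss = CL/F·(MRTp.o. − 1/Ka).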

[9] = Apparent volume of distribution at steady state in healthy human at 62.5 mg, po administered as single dose coadministered with 100 mg of ritonavir; format: ADME, organism-based; conditions: in vivo, read-out: Vss/F
Method in brief: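 Healthy male volunteers, fasted overnight, got one oral dose of BILR 355 in PEG solution with 200 ml water. Ritonavir 100 mg was given 10 h before and again with the dose. Plasma was sampled (EDTA) from predose to 144 h and assayed by validated LC-MS/MS. Cmax and Vz/F came from noncompartmental analysis. Vss/F = CL/F·(MRTp.o. − 1/Ka), with Ka from compartmental modelling.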

[10] = AUC (0 to last) in healthy human at 87.5 mg, po administered as single dose coadministered with 100 mg of ritonavir; format: ADME, organism-based; parameters: dose 87.5 mg, route oral, time 0 - last; conditions: plasma; method in brief: as §2
Homo sapiens [11] = assay: Toxicity in healthy human assessed as occurrence of herpes simplex at 50 mg, po administered as single dose relative to control; format: organism-based; conditions: in vivo
Homo sapiens [12] = assay: Toxicity in healthy human assessed as occurrence of flatulence at 50 mg, po administered as single dose relative to control; format: organism-based; conditions: in vivo
[13] = Renal clearance in healthy human at 5 mg, po administered as single dose by high-pressure liquid chromatography-tandem mass spectrometry/mass spectrometry method; format: ADME, organism-based, Kidney; conditions: in vivo, read-out: CL_renal (converted)
[14] = Renal clearance in healthy human at 12.5 mg, po administered as single dose by high-pressure liquid chromatography-tandem mass spectrometry/mass spectrometry method; format: ADME, organism-based, Kidney; conditions: in vivo, read-out: CL_renal (converted)
[15] = AUC (0 to infinity) in healthy human at 87.5 mg, po administered as single dose coadministered with 100 mg of ritonavir; format: ADME, organism-based; parameters: dose 87.5 mg, time infinity, route oral; conditions: plasma; method in brief: as §2
Homo sapiens [16] = assay: Toxicity in healthy human assessed as occurrence of constipation at 5 mg, po administered as single dose relative to control; format: organism-based; conditions: in vivo
[17] = Apparent oral clearance in healthy human at 12.5 mg, po administered as single dose; format: ADME, organism-based; conditions: in vivo; method in brief: as §1
[18] = Apparent oral clearance in healthy human at 75 mg, po administered as single dose coadministered with 100 mg of ritonavir; format: ADME, organism-based; conditions: in vivo; method in brief: as §2
[19] = AUC (0 to infinity) in healthy human at 12.5 mg, po administered as single dose coadministered with 100 mg of ritonavir; format: ADME, organism-based; parameters: dose 12.5 mg, route oral, time infinity; conditions: plasma; method in brief: as §2
Homo sapiens [20] = assay: Toxicity in healthy human assessed as occurrence of neurological eyelid disorder at 25 mg, po administered as single dose relative to control; format: organism-based; conditions: in vivo
Homo sapiens [21] = assay: Toxicity in healthy human assessed as occurrence of herpes simplex at 12.5 mg, po administered as single dose relative to control; format: organism-based; conditions: in vivo
[22] = Apparent oral clearance in healthy human at 100 mg, po administered as single dose; format: ADME, organism-based; conditions: in vivo; method in brief: as §1
[23] = Drug excretion in healthy human urine assessed as unchanged drug at 25 mg, po administered as single dose coadministered with 100 mg of ritonavir by high-pressure liquid chromatography-tandem mass spectrometry/mass spectrometry method; format: ADME, organism-based; conditions: read-out: Drug uptake
Method in brief: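 Ritonavir 100 mg was given 10 h before and with one oral dose of BILR 355 in PEG solution. Urine was collected by weight as predose blank, then 0-6, 6-24 and 24-72 h, stored at −20°C and assayed by LC-MS/MS. fe = unchanged drug excreted (Ae) as a percentage of dose. Line 50: high-fat breakfast 30 min before dosing.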

[24] = Apparent volume of distribution in terminal phase in healthy human at 75 mg, po administered as single dose; format: ADME, organism-based; conditions: in vivo, read-out: Vz/F
Method in brief: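 Single fasting oral dose of BILR 355 in PEG solution with 200 ml tap water, given to healthy males. Standard breakfast came 60-90 min after the dose. EDTA plasma was sampled predose to 144 h, stored below −18°C and assayed by LC-MS/MS after protein precipitation. Noncompartmental analysis gave Vz/F. Vss/F = CL/F·(MRTp.o. − 1/Ka), with Ka from compartmental modelling.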

Homo sapiens [25] = assay: Toxicity in healthy human assessed as occurrence of herpes simplex at 5 mg, po administered as single dose relative to control; format: organism-based; conditions: in vivo
[26] = Renal clearance in healthy human at 5 mg, po administered as single dose coadministered with 100 mg of ritonavir by high-pressure liquid chromatography-tandem mass spectrometry/mass spectrometry method; format: ADME, organism-based, Kidney; conditions: in vivo, read-out: CL_renal (converted)
Homo sapiens [27] = assay: Ratio of Cmax in human at 50 mg, po in presence of 100 mg of ritonavir to Cmax in human at 50 mg, po; format: ADME, organism-based; conditions: in vivo
[28] = AUC (0 to infinity) in healthy human at 50 mg, po administered as single dose coadministered with 100 mg of ritonavir; format: ADME, organism-based; parameters: dose 50 mg, time infinity, route oral; conditions: plasma; method in brief: as §2
Homo sapiens [29] = assay: Toxicity in healthy human assessed as occurrence of palpitations at 50 mg, po administered as single dose relative to control; format: organism-based; conditions: in vivo
Homo sapiens [30] = assay: Toxicity in healthy human assessed as occurrence of constipation at 25 mg, po administered as single dose relative to control; format: organism-based; conditions: in vivo
[31] = Mean residence time in healthy human at 5 mg, po administered as single dose; format: ADME, organism-based; conditions: in vivo
Homo sapiens [32] = assay: Toxicity in healthy human assessed as occurrence of aphthous stomatitis at 75 mg, po administered as single dose coadministered with 100 mg of ritonavir; format: organism-based; conditions: in vivo
[33] = Mean residence time in healthy human at 75 mg, po administered as single dose coadministered with 100 mg of ritonavir; format: ADME, organism-based; conditions: in vivo
Homo sapiens [34] = assay: Toxicity in healthy human assessed as occurrence of increase in alanine aminotransferase level at 1 mg, po administered as single dose relative to control; format: organism-based; conditions: in vivo

Compound: CCN1c2ncc(CCOc3cc[n+]([O-])c4ccccc34)cc2C(=O)N(C)c2cccnc21 [BILR 355]
- Ratio (Homo sapiens [1]): 5.4
- Activity (Homo sapiens [2]): 0%
- Activity (Homo sapiens [3]): 0%
- Vd/F [4]: 914 L
- MRT [5]: 14 h
- Activity (Homo sapiens [6]): 0%
- AUC(0-t) [7]: 13.6 ng·h/mL
- AUC(0-t) [8]: 1680 ng·h/mL
- Vd/F [9]: 113 L
- AUC(0-t) [10]: 11700 ng·h/mL
- Activity (Homo sapiens [11]): 0%
- Activity (Homo sapiens [12]): 0%
- CL renal [13]: 4.52 mL/min
- CL renal [14]: 6.85 mL/min
- AUC(0-inf) [15]: 11800 ng·h/mL
- Activity (Homo sapiens [16]): 0%
- CL/F [17]: 4100 mL/min
- CL/F [18]: 106 mL/min
- AUC(0-inf) [19]: 1960 ng·h/mL
- Activity (Homo sapiens [20]): 0%
- Activity (Homo sapiens [21]): 0%
- CL/F [22]: 1320 mL/min
- dose excreted [23]: 6.62%
- Vd/F [24]: 832 L
- Activity (Homo sapiens [25]): 16.7%
- CL renal [26]: 6.03 mL/min
- Ratio (Homo sapiens [27]): 2.9
- AUC(0-inf) [28]: 6800 ng·h/mL
- Activity (Homo sapiens [29]): 0%
- Activity (Homo sapiens [30]): 16.7%
- MRT [31]: 7.74 h
- Activity (Homo sapiens [32]): 0%
- MRT [33]: 17.4 h
- Activity (Homo sapiens [34]): 0%
